Measurements from different studies.
Target: Activin receptor type-1B (ACVR1B, Homo sapiens, UniProt P36896)
Residues used in one study (P36896 1-505): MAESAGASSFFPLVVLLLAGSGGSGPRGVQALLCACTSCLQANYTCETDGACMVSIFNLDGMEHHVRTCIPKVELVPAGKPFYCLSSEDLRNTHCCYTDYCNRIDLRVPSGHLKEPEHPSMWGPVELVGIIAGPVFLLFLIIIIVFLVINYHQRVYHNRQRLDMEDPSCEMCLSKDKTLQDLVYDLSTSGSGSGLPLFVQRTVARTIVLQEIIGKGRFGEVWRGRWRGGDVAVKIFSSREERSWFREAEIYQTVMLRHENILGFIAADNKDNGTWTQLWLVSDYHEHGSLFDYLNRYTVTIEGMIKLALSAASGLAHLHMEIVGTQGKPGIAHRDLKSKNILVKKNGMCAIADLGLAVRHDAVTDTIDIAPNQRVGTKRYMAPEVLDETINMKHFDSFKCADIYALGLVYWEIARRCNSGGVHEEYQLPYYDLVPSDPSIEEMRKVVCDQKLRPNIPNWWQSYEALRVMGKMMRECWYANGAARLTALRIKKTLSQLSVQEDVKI

SMILES	effect on	method	tested at	remaining binding [%]
F[C@@H]1CCN(c2nccc(-c3cnn4ncccc34)n2)C1	binding		1 µM	100
O=C(NCc1ncc(C(F)(F)F)cc1Cl)c1ccc2c(c1)C1(CCS(=O)(=O)CC1)[C@@H](C1CC1)N2S(=O)(=O)c1ccc(F)cc1	cell-free assay	competition with immobilised ligand	1 µM	87
N[C@@H]1CCN(c2nccc(-c3cnn4ncccc34)n2)C1	binding		1 µM	100
CNC(=O)[C@@H]1CC[C@@H](n2c(-c3ccc4cnccc4c3)nc3ccc(C(=O)NCc4cccc(C(N)=O)c4)cc32)C1	binding	competition with immobilised ligand	1 µM	100
CC(C)(C)c1ccc(-c2nc(CBr)nn2-c2cccc(O)c2)cc1	cell-free assay	competition with immobilised ligand	10 µM	100
COc1ncc2cc3ccccc3nc2c1C#N	cell-free assay	competition with immobilised ligand	5 µM	88
O=C(NCC1CCOCC1)c1n[nH]cc1NC(=O)c1c(F)cccc1F	binding	competition with immobilised ligand	1 µM	100
O=C(c1ccc(Nc2nccc(-c3cc4ccccc4s3)n2)cc1)N1CCC(N2CCCC2)CC1	binding	competition with immobilised ligand	1 µM	71
COc1cccc(CNC(=O)c2nc3scc(COCc4ccc(C(=O)O)cc4)c3c(=O)[nH]2)c1	cell-free assay	competition with immobilised ligand	1 µM	89.4
c1cnn2ncc(-c3ccnc(N4CCC45COC5)n3)c2c1	binding		1 µM	82
Cc1c(NC(=O)c2cc(C(N)=O)nc3cc(F)ccc23)c(C(F)(F)F)nn1Cc1ccc(C#N)cc1	cell-free assay	competition with immobilised ligand	1 µM	80
C[C@@H](c1ccc(-n2cnc3c(N)ncnc32)cc1)N1CCc2nn(C)c(Cc3ccccc3)c2C1=O	binding	competition with immobilised ligand	0.1 µM	93
CCC(=O)N[C@@H]1CC[C@H](C(=O)N(C)c2ccc(-c3nc4ccccc4o3)cc2)C1	cell-free assay	competition with immobilised ligand	1 µM	100
O=C(NCCCN1CCOCC1)c1ccc(Nc2ncc(Cl)c(-c3ccc(Cl)s3)n2)cc1	binding	competition with immobilised ligand	1 µM	59
CN(C)c1ncc(F)c(-c2cnn3ncccc23)n1	binding		1 µM	100
CC(=O)C1=C(C)N(c2cccc(C(F)(F)F)c2)C(=O)N[C@@H]1c1ccc(C#N)nc1	cell-free assay	competition with immobilised ligand	1 µM	100
